In ChEMBL document CHEMBL5532693, “Design, synthesis and antimycobacterial activity of imidazo[1,5-a]quinolines and their zinc-complexes” (RSC Med Chem, 2024):
≈ marks a conversion by molar mass, not a printed value.

What was measured:
Calu-3 = test: Cytotoxicity against human Calu-3 cells assessed as reduction in cell viability at 100 uM incubated for 48 hrs by CellTiter-Glo Luminescent Cell Viability assay; assay type: toxicity, cell-based; conditions: calu-3, 48 h
Method in brief: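 Confluent Calu-3 cells in DMEM/F-12 GlutaMAX with 10% FCS and 1% penicillin/streptomycin, 37°C, 5% CO2. Compounds were dissolved in DMSO (10 mM stocks) and tested once at 100 μM final with 1% DMSO, in triplicate, for 48 h. ATP luminescence was normalized to the DMSO control (100%). Viability below 80% was classed as cytotoxic. Ionomycin 100 μM served as positive control.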

[1] = system: Mycobacterium tuberculosis; test: Antibacterial activity against Mycobacterium tuberculosis H37Ra assessed as inhibition of bacterial growth incubated for 7 days by BacTiter-Glo reagent based assay; assay type: functional
Method in brief: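 M. tuberculosis H37Ra pre-grown 14 days in 7H9 with palmitic acid, casitone, BSA, catalase and 0.2% glycerol (37°C, 180 rpm, 85% rH). Diluted to McFarland 1, then to 1 × 10⁶ cells/mL. Compounds were in DMSO. Plates were held 7 days microaerophilic at 37°C/5% CO₂, with ATP luminescence read-out. MIC was the lowest concentration giving ≥85% inhibition versus blank-normalised untreated growth.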

[2] = system: Mycobacterium tuberculosis; test: Antibacterial activity against Mycobacterium tuberculosis; assay type: functional

| Compound | Activity (Calu-3) | MIC [2] [µM] | also measured |
| --- | --- | --- | --- |
| c1ccc(N(c2ccccc2)c2nc(-c3ccccn3)c3ccc4ccccc4n23)cc1 | Non-Toxic |  |  |
| c1ccc(-c2nc(-c3ccccn3)n3c2ccc2ccccc23)nc1 | Non-Toxic |  | MIC ([1]; 168 h, time 7 day): 6 µM (≈ 1.93 µg/mL) |
| NCC[C@H](O)C(=O)N[C@@H]1C[C@H](N)[C@@H](O[C@H]2O[C@H](CN)[C@@H](O)[C@H](O)[C@H]2O)[C@H](O)[C@H]1O[C@H]1O[C@H](CO)[C@@H](O)[C@H](N)[C@H]1O [AMIKACIN] |  | 0.4 (≈ 0.234 µg/mL) |  |
| c1ccc(-c2nc(-c3ncccn3)c3ccc4ccccc4n23)cc1 | Toxic |  |  |
| COc1ccccc1-c1nc(-c2ccccc2)n2c1ccc1ccccc12 | Non-Toxic |  |  |
| c1ccc(-c2nc(-c3ccccn3)n3c2ccc2ccccc23)cc1 | Toxic |  | MIC ([1]; 168 h, time 7 day): 25 µM (≈ 8.03 µg/mL) |
| NNC(=O)c1ccncc1 [ISONIAZID] |  | 0.3 (≈ 0.0411 µg/mL) |  |
| CCc1cc(C(N)=S)ccn1 [ETHIONAMIDE] |  | 10 (≈ 1.66 µg/mL) |  |
| CC[C@@H](CO)NCCN[C@@H](CC)CO [ETHAMBUTOL] |  | 0.3 (≈ 0.0613 µg/mL) |  |
| c1ccc(-c2ccc(-c3nc(-c4ccccc4)n4c3ccc3ccccc34)nc2)cc1 | Non-Toxic |  |  |
| c1ccc(-c2nc(-c3cccc4ccccc34)n3c2ccc2ccccc23)nc1 | Toxic |  | MIC ([1]; 168 h, time 7 day): 1 µM (≈ 0.371 µg/mL) |
| c1ccc(-c2nc(-c3cc4ccccc4cn3)c3ccc4ccccc4n23)cc1 | Non-Toxic |  | MIC ([1]; 168 h, time 7 day): 0.5 µM (≈ 0.186 µg/mL) |
| COc1nc2ccc(Br)cc2cc1[C@@H](c1ccccc1)[C@@](O)(CCN(C)C)c1cccc2ccccc12 [BEDAQUILINE] |  | 0.03 (≈ 0.0167 µg/mL) |  |
| GENTAMICIN |  |  | MIC ([1]; time 7.0 day): 4 µM |
| CN(C)c1ccccc1-c1nc(-c2ccccc2)n2c1ccc1ccccc12 | Toxic |  |  |
| c1ccc(-c2nc(-c3ccccc3)n3c2ccc2ccccc23)cc1 | Non-Toxic |  |  |
| C[C@H]1COc2c(N3CCN(C)CC3)c(F)cc3c(=O)c(C(=O)O)cn1c23 [LEVOFLOXACIN ANHYDROUS] |  | 0.8 (≈ 0.289 µg/mL) |  |
| c1ccc(-c2nc(-c3ccccn3)c3ccc4ccccc4n23)cc1 | Toxic |  |  |
| c1ccc(-c2nc(-c3cccs3)c3ccc4ccccc4n23)cc1 | Non-Toxic |  |  |
